According to ChEMBL document CHEMBL3865845 (J Med Chem, 2016):
Calls of active or inactive are those of the source. The calls are words filed in the database; no cut-off is given here.

Legend:
[1] = test system: Human immunodeficiency virus 1; experiment: Antiviral activity against wild type HIV1 NL4-3 infected in human MT4 cells by p24 ELISA; type: functional, cell-based; conditions: Human immunodeficiency virus 1, NL4-3, MT4
Procedure, shortened: (§1)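 Replication-inhibition IC50 values in MT-4 cells, each from three separate experiments.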

[2] = Cytotoxicity against human MT4 cells assessed as reduction in cell viability after 2 days by CytoTox-Glo assay; type: toxicity, cell-based; conditions: mt4, 48 h
[3] = Inhibition of HIV1 integrase activity assessed as suppression of viral replication in human H9 cells; type: cell-based; conditions: Human immunodeficiency virus 1, H9
COS = experiment: Inhibition of wild type HIV1 NL4-3 Env-mediated cell-cell fusion between viral envelope expressing virus-infected African green monkey COS cells to human TZM-bl cells incubated overnight by luciferase reporter gene assay; type: cell-based; conditions: Human immunodeficiency virus 1
[4] = test system: Human immunodeficiency virus 1; experiment: Antiviral activity against bevirimat-resistant HIV1 NL4-3 harboring GagV370A mutant infected in human MT4 cells by p24 ELISA; type: functional, cell-based; conditions: Human immunodeficiency virus 1, NL4-3, MT4; procedure, shortened: as §1
[5] = test system: Human immunodeficiency virus 1; experiment: Resistance index, ratio of IC50 for bevirimat-resistant HIV1 NL4-3 harboring GagV370A mutant infected in human MT4 cells to IC50 for wild type HIV1 NL4-3 infected in human MT4 cells; type: functional
[6] = test system: Human immunodeficiency virus 1; experiment: Potency index, ratio of IC50 for Bevirimat to IC50 for test compound for antiviral activity against bevirimat-resistant HIV1 NL4-3 harboring GagV370A mutant infected in human MT4 cells by p24 ELISA; type: functional
[7] = Inhibition of HIV1 integrase activity assessed as suppression of viral replication in human MT2 cells; type: cell-based; conditions: Human immunodeficiency virus 1, MT2
[8] = Half life in human liver microsomes at 1 uM in presence of NADPH by LC/MS/MS analysis; type: ADME
[9] = test system: Human immunodeficiency virus 1; experiment: Antiinfective activity against wild type HIV1 NL4-3 assessed as inhibition of viral infection by measuring viral infection level in human TZM-bl cells at 2 uM after 48 hrs by luciferase reporter gene assay (reference value: 100%); type: functional; parameters: scale not given: the % may be the effect or the level left
Procedure, shortened: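 NL4-3 infection of TZM-bl cells with each compound at 2 µM, read by luminescence. Infection without compound served as control. % control infection = 100 × RLU(compound)/RLU(control).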

[10] = Selectivity index, ratio of CC50 for human MT4 cells to IC50 for wild type HIV1 NL4-3 infected in human MT4 cells; type: functional
Procedure, shortened: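 Index is CC50 (cytotoxicity in MT-4 cells) divided by IC50 (inhibition of HIV-1/NL4-3 replication in MT-4 lymphocytes). Values are from three separate experiments. A ratio below 5 was scored as no selective anti-HIV activity.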

[11] = Elimination half life in healthy humans; type: ADME; conditions: human, in vivo; read-out: beta t1/2
[12] = test system: Human immunodeficiency virus 1; experiment: Potency index, ratio of IC50 for Bevirimat to IC50 for test compound for antiviral activity against wild type HIV1 NL4-3 infected in human MT4 cells by p24 ELISA; type: functional

O=C(O)/C=C/c1ccc2c(c1)OCO2
IC50 [1]: > 90 µM | CC50 [2]: > 90 µM

C=C(C)[C@@H]1CC[C@]2(C(=O)N3CCN(C(=O)/C=C/c4ccc(OC)c(OC)c4)CC3)CC[C@]3(C)[C@H](CC[C@@H]4[C@@]5(C)CC[C@H](O)C(C)(C)[C@@H]5CC[C@]43C)[C@@H]12
IC50 [1]: > 1 µM

O=C(/C=C/c1ccc(O)c2c1[C@H](C(=O)O)[C@@H](c1ccc(O)c(O)c1)O2)O[C@H](Cc1ccc(O)c(O)c1)C(=O)O [LITHOSPERMIC ACID]
IC50 [3]: 2 µM

C=C(C)[C@@H]1CC[C@]2(C(=O)N3CCN(C(=O)/C=C/c4ccc(OCOC)c(OCOC)c4)CC3)CC[C@]3(C)[C@H](CC[C@@H]4[C@@]5(C)CC[C@H](OC(=O)CC(C)(C)C(=O)O)C(C)(C)[C@@H]5CC[C@]43C)[C@@H]12
IC50 [1]: 0.05 µM | CC50 [2]: > 4.5 µM

C=C(C)[C@@H]1CC[C@]2(C(=O)N3CCN(C(=O)/C=C/c4ccc(OCOC)c(OCOC)c4)CC3)CC[C@]3(C)[C@H](CC[C@@H]4[C@@]5(C)CC[C@H](O)C(C)(C)[C@@H]5CC[C@]43C)[C@@H]12
IC50 [1]: > 1 µM

C=C(C)[C@@H]1CC[C@]2(C(=O)N3CCN(CCCCC(=O)N4CCN(C(=O)/C=C/c5ccc6c(c5)OCO6)CC4)CC3)CC[C@]3(C)[C@H](CC[C@@H]4[C@@]5(C)CC[C@H](O)C(C)(C)[C@@H]5CC[C@]43C)[C@@H]12
IC50 [1]: > 1 µM

C=C(C)[C@@H]1CC[C@]2(C(=O)N3CCN(C(=O)/C=C/c4ccc5c(c4)OCO5)CC3)CC[C@]3(C)[C@H](CC[C@@H]4[C@@]5(C)CC[C@H](O)C(C)(C)[C@@H]5CC[C@]43C)[C@@H]12
IC50 [1]: > 1 µM

C=C(C)[C@@H]1CC[C@]2(C(=O)NCCCCCCCNC(C)=O)CC[C@]3(C)[C@H](CC[C@@H]4[C@@]5(C)CC[C@H](O)C(C)(C)[C@@H]5CC[C@]43C)[C@@H]12
inhibition (COS): Active

C=C(C)[C@@H]1CC[C@]2(C(=O)N3CCN(C(=O)/C=C/c4ccc(O)c(O)c4)CC3)CC[C@]3(C)[C@H](CC[C@@H]4[C@@]5(C)CC[C@H](OC(=O)CC(C)(C)C(=O)O)C(C)(C)[C@@H]5CC[C@]43C)[C@@H]12
IC50 [1]: 0.028 µM | IC50 [4]: 2.21 µM | Ratio IC50 [5]: 78.93 | CC50 [2]: > 4.5 µM

C=C(C)[C@@H]1CC[C@]2(C(=O)N3CCNCC3)CC[C@]3(C)[C@H](CC[C@@H]4[C@@]5(C)CC[C@H](OC(=O)CC(C)(C)C(=O)O)C(C)(C)[C@@H]5CC[C@]43C)[C@@H]12
IC50 [1]: 0.49 µM | CC50 [2]: > 1.5 µM

C=C(C)[C@@H]1CC[C@]2(C(=O)N3CCN(CCCCC(=O)N4CCN(C(=O)/C=C/c5ccc6c(c5)OCO6)CC4)CC3)CC[C@]3(C)[C@H](CC[C@@H]4[C@@]5(C)CC[C@H](OC(=O)CC(C)(C)C(=O)O)C(C)(C)[C@@H]5CC[C@]43C)[C@@H]12
IC50 [1]: 0.012 µM | IC50 [4]: 5.53 µM | Ratio IC50 [5]: 460.83 | CC50 [2]: > 4.5 µM | Ratio IC50 [6]: 1.39 - 51.4

O=C(/C=C/c1ccc(O)c(O)c1)O[C@@H]1C[C@](O)(C(=O)O)C[C@@H](OC(=O)/C=C/c2ccc(O)c(O)c2)[C@H]1O
IC50 [7]: 1.9 µM

C=C(C)[C@@H]1CC[C@]2(C(=O)O)CC[C@]3(C)[C@H](CC[C@@H]4[C@@]5(C)CC[C@H](OC(=O)CC(C)(C)C(=O)O)C(C)(C)[C@@H]5CC[C@]43C)[C@@H]12 [BEVIRIMAT]
IC50 [1]: 0.065 µM | IC50 [4]: 7.71 µM | t1/2 [8]: 0.9 h | Activity [9]: 98% | CC50 [2]: > 4.5 µM

O=C(O)/C=C/c1ccc(O)c(O)c1 [CAFFEIC ACID]
IC50 [1]: > 1 µM | Ratio CC50/IC50 [10]: <5

O=C(/C=C/c1ccc(O)c(O)c1)O[C@H](C(=O)O)[C@H](OC(=O)/C=C/c1ccc(O)c(O)c1)C(=O)O [CHICORIC ACID]
IC50 [7]: 4.2 µM

C=C(C)[C@@H]1CC[C@]2(C(=O)N3CCN(C(=O)/C=C/c4ccc(OC)c(OC)c4)CC3)CC[C@]3(C)[C@H](CC[C@@H]4[C@@]5(C)CC[C@H](OC(=O)CC(C)(C)C(=O)O)C(C)(C)[C@@H]5CC[C@]43C)[C@@H]12
IC50 [1]: 0.029 µM | IC50 [4]: 2.97 µM | Ratio IC50 [5]: 102.41 | CC50 [2]: > 4.5 µM | Ratio IC50 [6]: 1.39 - 51.4

C=C(C)[C@@H]1CC[C@]2(C(=O)N3CCN(C(=O)/C=C/c4ccc5c(c4)OCO5)CC3)CC[C@]3(C)[C@H](CC[C@@H]4[C@@]5(C)CC[C@H](OC(=O)CC(C)(C)C(=O)O)C(C)(C)[C@@H]5CC[C@]43C)[C@@H]12
half-life [11]: 56.3 to 69.5 h | IC50 [1]: 0.019 µM | IC50 [4]: 0.15 µM | t1/2 [8]: 2.13 h | Ratio IC50 [5]: 7.89 - 7.9 | Activity [9]: 99% | CC50 [2]: > 4.5 µM | Ratio IC50 [12]: 3 | Ratio IC50 [6]: 51

O=C(/C=C/c1ccc2c(c1)OCO2)N1CCNCC1
IC50 [1]: > 90 µM | CC50 [2]: > 90 µM
